One data set has as its system cruzain and rhodesain. As to the kind of experiment: Primary screen of the MMV400 at 5 µM against cruzain and rhodesain. The format is biochemical, Trypanosoma cruzi; Trypanosoma brucei. The following applies: primary screen at 5 µM. Put shortly:
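Fluorimetric screen of the library at 5 µM against recombinant cruzain and rhodesain (1 nM each). Substrate was 2.5 µM Z-FR-AMC in 0.1 M sodium acetate pH 5.5 with 0.01% Triton X-100 and 1 mM β-mercaptoethanol. Runs had no pre-incubation or 10 min enzyme–compound pre-incubation, two duplicates each. AMC release was read at 340/440 nm for 5 min at 12 s intervals; DMSO and E-64 served as controls.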

The target of the next data set is rhodesain (Trypanosoma brucei rhodesiense, UniProt Q95PM0). The data set is described as follows: Rhodesain enzymatic assay. It counts as biochemical.
Data set [1] has as its target T1, cruzain (Trypanosoma cruzi, UniProt P25779). The data set is described as follows: Aggregation assays against cruzain. The following applies: for Sensitivity of inhibition to pre-incubation with BSA: BSA 2 mg/mL in Triton X-100 0.001%; for Sensitivity of inhibition to detergent (Triton X-100): absence, 0.01% and 0.1% Triton X-100, 10 min pre-incubation with cruzain. The format is biochemical. Summed up:
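Recombinant cruzain (1 nM) was pre-incubated with the test compound for 10 min at room temperature, with no Triton X-100, 0.01% or 0.1% Triton X-100. Percent inhibition was compared across detergent levels. In a BSA variant, compound sat 5 min with BSA (2 mg/mL in 0.001% Triton), then 5 min with cruzain, before substrate was added, run alongside a BSA-free control. Fluorogenic Z-FR-AMC read-out was at 340/440 nm.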

A further data set relates to T.cruzi (Y strain). As to the kind of experiment: Trypomastigote release from T. cruzi-infected peritoneal macrophages. It counts as cell-based, Trypanosoma cruzi. The following applies: 50 µM.
For data set [2], the target named is T1, cruzain. As to the kind of experiment: Cruzain enzymatic assay. It counts as biochemical. The conditions noted are these: for Mechanism of inhibition against cruzain: Lineweaver-Burk plots.
The next data set has as its target rat cathepsin B (Rattus norvegicus, UniProt P00787). The data set is described as follows: Cathepsin B inhibition assay. It counts as biochemical. The conditions noted are these: read-out: Inhibition of cathepsin B (greatest observed). Put shortly: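 Buffer: 100 mM sodium phosphate, 100 mM NaCl, 1 mM EDTA, 1 mM DTT, 0.01% CHAPS, 25°C. Test compound at 100 µM or 50 µM, with or without 5 min enzyme pre-incubation. Fluorescence at 380/440 nm for 15 min. Percent inhibition versus 2% DMSO; E64 1 µM positive control. Two independent experiments, each in triplicate.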

Data set [3] relates to Peritoneal macrophages of C57BL/6 mice. As to the kind of experiment: LDH cytotoxicity assay in peritoneal macrophages. The format is cell-based, mouse. The following applies: 3.125 µM, 24 h.
In data set [4] the test system is Nitric oxide levels in macrophage culture. As to the kind of experiment: Nitric oxide detection. It counts as cell-based, mouse. The following applies: culture supernatant after 11 days; 12 at 3.125 µM, IFN-γ 100 ng/mL. Put shortly:
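Peritoneal macrophages from thioglycolate-elicited female C57BL/6 mice (8–10 wk) were plated at 2 × 10^5/well, adhered 3 h, then rested overnight. They were infected 2 h with Y-strain T. cruzi trypomastigotes (5:1 parasite:cell), washed, then given test compound or IFN-γ at 37°C, 5% CO2. Day-11 supernatant plus Griess reagent, 10 min, A540 for nitrite. Three independent experiments in triplicate; mean ± SEM.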

The results in this text go back to article PMC6718330 (European journal of medicinal chemistry, 2019).

As a reminder, the Ki is a measure of affinity in units of concentration, obtained from inhibition or displacement. Higher therefore signals lower affinity. A word on the inhibition: it is the share of the control response that was lost under treatment.

Entries after “also recorded” stand apart in the source; their conditions may differ.

T1 sequence (P25779 123-467): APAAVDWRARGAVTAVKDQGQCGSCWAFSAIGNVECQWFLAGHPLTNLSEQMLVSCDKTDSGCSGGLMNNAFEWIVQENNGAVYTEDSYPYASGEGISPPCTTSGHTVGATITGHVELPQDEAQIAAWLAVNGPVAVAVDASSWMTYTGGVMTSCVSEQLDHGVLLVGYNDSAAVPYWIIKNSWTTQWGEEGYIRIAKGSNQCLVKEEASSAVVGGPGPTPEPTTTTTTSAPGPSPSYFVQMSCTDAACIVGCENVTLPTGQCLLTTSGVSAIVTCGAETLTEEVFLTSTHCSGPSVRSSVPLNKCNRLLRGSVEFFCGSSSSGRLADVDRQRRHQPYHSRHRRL
Sequence of rat cathepsin B (P00787 80-339): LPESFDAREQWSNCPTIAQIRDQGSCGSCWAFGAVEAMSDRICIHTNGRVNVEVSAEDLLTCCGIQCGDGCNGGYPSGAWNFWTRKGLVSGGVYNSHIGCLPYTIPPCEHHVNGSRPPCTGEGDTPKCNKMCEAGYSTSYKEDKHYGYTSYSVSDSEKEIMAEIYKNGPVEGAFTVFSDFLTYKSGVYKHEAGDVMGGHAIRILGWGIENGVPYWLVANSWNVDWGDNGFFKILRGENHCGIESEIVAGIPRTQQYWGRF

Take `CCOc1ccc(/C=C/c2nc(=O)c3ccccc3o2)cc1` [Compound 1]: the “Over 50% cruzain and rhodesain inhibition?” value in the data set with cruzain and rhodesain was “yes”.
On to `Cn1c(=O)n(C)c2cc(CNCCNc3ccnc4cc(Cl)ccc34)ccc21` [Compound 2], for which, in the data set on cruzain and rhodesain, the “Over 50% cruzain and rhodesain inhibition?” value is reported as “yes”. This molecule also gave a Ki on rhodesain of 1400 nM. Also, the “Mechanism of inhibition versus rhodesain” value on rhodesain (Lineweaver-Burk plots) is listed as “mixed mechanism; also recorded: mixed-type inhibitor”. For the same molecule, the “Sensitivity of inhibition to pre-incubation with BSA” value (from here on “Sensitivity of inhibition … with BSA”) on cruzain [1] is recorded as “not sensitive to detergent nor BSA incubation”. Further, the “Trypanocidal activity in initial screen” value with T.cruzi (Y strain) is reported as “trypanocidal activity”.
As to `Cc1cc(Nc2ccc(C)c(Cl)c2)n2nc(C(F)(F)F)nc2n1` [Compound 3], the “Over 50% cruzain and rhodesain inhibition?” value in the data set on cruzain and rhodesain is recorded as “no”.
The same measure, in the same setting: the same measure for `Cc1nc2ccccc2c(O)c1CC=C(Cl)Cl` [Compound 4]: “yes”.
For `c1ccc(-c2ccc(-c3nc4ccccc4[nH]3)cc2)cc1` [Compound 5], the “Over 50% cruzain and rhodesain inhibition?” value in the data set with cruzain and rhodesain is “yes”. Moreover, on cruzain [1], the “Fluorescence in the assays (signal interference)” value is recorded as “displayed fluorescence in the assays”, the “Sensitivity of inhibition … with BSA” value is given as “sensitive to pre-incubation with bovine serum albumin” and the “Sensitivity of inhibition to detergent (Triton X-100)” value was “highly sensitive to Triton”.
`CCOc1cccc(C(=O)Nc2ccc(-c3nc4ccccc4[nH]3)cc2)c1` [Compound 6]: the “Over 50% cruzain and rhodesain inhibition?” value in the data set with cruzain and rhodesain is recorded as “yes”. In addition, the “Hill slope of dose-response curve” value at cruzain [2] (cruzain dose-response curve) was 3.9. Also, at cruzain [1], the “Fluorescence in the assays (signal interference)” value is given as “displayed fluorescence in the assays”, the “Sensitivity of inhibition … with BSA” value is reported as “sensitive to pre-incubation with bovine serum albumin” and the “Sensitivity of inhibition to detergent (Triton X-100)” value is recorded as “highly sensitive to Triton”.
For the molecule `c1ccc(CNc2nc(Nc3ccccc3)nc3ccccc23)cc1` [Compound 7], the “Over 50% cruzain and rhodesain inhibition?” value in the data set on cruzain and rhodesain was “yes”. The “Mechanism of inhibition against cruzain” value at cruzain [2] was “competitive inhibition”. Also, the “Detergent sensitivity of inhibition at 50 µM” value on cruzain [1] (50 µM compound) was “some detergent-sensitivity”. Further, the “Sensitivity of inhibition … with BSA” value at cruzain [1] is given as “not sensitive to detergent nor BSA incubation”. For the same molecule, on rat cathepsin B, the inhibition at 100 µM was found to be 29%. Moreover, the “Trypanocidal activity in initial screen” value in the data set on T.cruzi (Y strain) is on record as “trypanocidal activity”.
For `COCCNCC(O)Cn1c2ccc(Cl)cc2c2cc(Cl)ccc21` (stereo not shown) [Compound 8], the “Over 50% cruzain and rhodesain inhibition?” value with cruzain and rhodesain is given as “no”. Also, on cruzain [1], the “Sensitivity of inhibition … with BSA” value was “sensitive to pre-incubation with bovine serum albumin” and the “Sensitivity of inhibition to detergent (Triton X-100)” value is recorded as “highly sensitive to Triton”.
Take `CCOC(=O)c1c(C)n(-c2ccccc2)c2ccc(OC(=O)c3cc(OC)c(OC)c(OC)c3)cc12` [Compound 9]: the “Over 50% cruzain and rhodesain inhibition?” value in the data set with cruzain and rhodesain is on record as “yes”.
Turning to `CC(=O)c1ccc(NC(=O)CSc2nc(-c3ccccc3Cl)ns2)cc1` [Compound 10], the “Over 50% cruzain and rhodesain inhibition?” value in the data set with cruzain and rhodesain is listed as “yes”.
Same read-out and setting: the same measure for `Cc1ccc(C(=O)c2oc3ccc4c(C)cc(=O)oc4c3c2C)cc1` [Compound 11]: “yes”.
Turning to `Cl.Cl.Clc1cc(Br)ccc1-c1ccc(CNCC2CCNCC2)o1` [Compound 12, 1-[5-(4-Bromo-2-chlorophenyl)-2-furyl]-N-(4-piperidinylmethyl)methanamine dihydrochloride], the “Over 50% cruzain and rhodesain inhibition?” value with cruzain and rhodesain was “no”. In addition, the “Mechanism of inhibition against cruzain” value at cruzain [2] is listed as “competitive inhibition”. The “Sensitivity of inhibition … with BSA” value at cruzain [1] is reported as “not sensitive to detergent nor BSA incubation”. In addition, the “Trypanocidal activity in initial screen” value in the data set with T.cruzi (Y strain) is given as “trypanocidal activity”. The “Cytotoxicity against macrophages (LDH levels)” value in data set [3] is “low toxicity against murine macrophages; also recorded: did not exhibit cytotoxic activity”. Moreover, the Nitric oxide production result in data set [4] is “independent of NO release”.
Regarding `COc1ccc2sc(N(Cc3cccnc3)C(=O)c3ccc(C#N)cc3)nc2c1` [Compound 13], in the data set on cruzain and rhodesain, the “Over 50% cruzain and rhodesain inhibition?” value is recorded as “yes”.
In the case of `FC(F)(F)c1cccc(CNC2CCN(CCc3ccccc3)CC2)c1` [Compound 14], the “Over 50% cruzain and rhodesain inhibition?” value in the data set on cruzain and rhodesain was “yes”.
Consider `COCCNC(=O)c1ccc(OC2CCN(Cc3ccc(F)c(F)c3)CC2)c(Cl)c1` [Compound 15], for which the “Over 50% cruzain and rhodesain inhibition?” value in the data set on cruzain and rhodesain is on record as “yes”. Moreover, the “Trypanocidal activity in initial screen” value with T.cruzi (Y strain) is given as “trypanocidal activity”.

B1: IFN-γ: Interferon gamma (100 ng/mL, Sigma) used to stimulate macrophages as comparison treatment (protein, UniProt P01579 24-161, looked up)
Interferon gamma: QDPYVKEAENLKKYFNAGHSDVADNGTLFLGILKNWKEESDRKIMQSQIVSFYFKLFKNFKDDQSIQKSVETIKEDMNVKFFNSNKKKRDDFEKLTNYSVTDLNVQRKAIHELIQVMAELSPAAKTGKRKRSQMLFRG
On to B1, for which the Nitric oxide production result in data set [4] is “increased”.
